Compound activity: PubChem BioAssay, Broad Institute
Sampled rows, rich in hits. Any-hit rate of the full collection: about 3.5%.
HIV Env fusion: inhibitors of HIV Env-mediated cell fusion | HeLa-JRFL Env/CEM21 cell fusion, luciferase | inhibition, % at 12.3 µM | 360,000 tested, 1.1% active;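 active = mean replicate inhibition score of at least 50 and every replicate individually at or above 50; inconclusive = only one of the two criteria met; inactive = mean below 50 and not all replicates reaching 50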;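 also: 0% = plate neutral controls and 100% = maraviroc near 300 nM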
PGC1a acetyl inh: modulators of PGC1a acetylation. U2OS PGC1a acetylation, AlphaScreen anti-acetyl-lysine; with virally co-expressed GCN5 acetyltransferase. inhibition, % at 15.6 µM. 350,000 tested, 0.17% active. AID 651687;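 active = every replicate shows inhibition of at least 40%; inconclusive = mean inhibition at least 40% but some replicate below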;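 also: 0% = neutral control wells and 100% = positive control wells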
PglD DTNB: blocks C. jejuni PglD acetyltransferase activity. 360,000 tested, 0.098% active. purified PglD enzyme, DTNB colorimetric CoA detection. AID 602405. inhibition, % at 12.5 µM; in the data active = inhibition above about 16%, passing the limit was not always enough; inconclusive = no clear call, values can overlap the other calls
FN deposit inh: fibronectin deposition inhibition. AID 743247. inhibition, % at 12.6 µM. AH1F fibroblasts, Alexa488-fibronectin deposition fluorescence, overnight. 350,000 tested, 0.086% active;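 active = mean inhibition across replicates of 30% or more, regardless of how many single replicates reach that level; inconclusive = mean under 30% yet at least half of replicates reach 30%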;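 also: positive control wells lacked labelled fibronectin entirely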
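Measured by – fluorescence 485/525 nm · System – AH1F fibroblast monolayer, labelled fibronectin deposition · Amount – 10000 cells per well · Buffer or medium – serum-reduced DMEM (2% serum) · Doses – single dose, pinned · Also added – fluorescent fibronectin at 24 nM final · Schedule – 1 h cell attachment, overnight exposure to compound and label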
Ecoli rRNA inh: inhibitors of bacterial rRNA selective over humanized ribosomes. 350,000 tested, 1.6% active. GFP signal change (wild-type ribosome), % (concentration not given with the values). E. coli WT GFP vs humanized-ribosome RFP mutants, fluorescence, 24 h; hits give low values; DMSO median 0, no signal -100;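 active = significant combined selectivity score with lowered wild-type GFP, culture density cut under 30%, mutant RFP and density less affected; inactive = any of these conditions unmet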
DENV2 CPE rescue: DENV2-induced cell death inhibition; AID 651640; CPE inhibition, % at 9.99 µM; 350,000 tested, 1.7% active; DENV2-infected cells, cytopathic effect rescue, plate reader; in the data active = CPE inhibition above about 20%, passing the limit was not always enough; inconclusive = no clear call, values can overlap the other calls; tested in BHK-21 cells;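 also: 0% = median of neutral control wells and 100% = median of positive control wells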
An asterisk follows results filed as active; ? = inconclusive; . = no result given; ! = a repeat was not active; [ ] = remark or other dose.

SMILES | HIV Env fusion | PGC1a acetyl inh | PglD DTNB | FN deposit inh | Ecoli rRNA inh | DENV2 CPE rescue
CCN(C[C@H]1[C@H](c2ccccc2)[C@H](CO)N1C(C)=O)C(=O)c1ccccn1 | . | 4 | 0 | -4 | 2 | -12
Cc1ccc(N(CC(O)CN2CCCC2)S(=O)(=O)c2ccc(C)cc2)cc1 (stereo not given) | . | 3 | 8 | . | 7 | .
CCOc1cccc(C(=O)Nc2ccc3oc(Cc4ccc(Cl)cc4)nc3c2)c1 | . | . | 0 | . | -30* | .
CC(C)NC(=O)NCC[C@@H]1CC[C@@H](NS(=O)(=O)c2ccc(Oc3ccccc3)cc2)[C@H](CO)O1 | 7[16.7 µM] | 3 | 5 | 0 | 2 | 2
CCN1C(=O)[C@H]2[C@@H](c3ccc(C)cc3)N3C(=O)N(c4cccc(Cl)c4)C(=O)[C@@]3(Cc3ccc(Cl)cc3)[C@H]2C1=O | 59* | . | -2 | -9 | 8 | ?
Cc1ccc(C(=O)NNc2ncnc3c2cnn3C)cc1 | -1 | . | . | 7 | 17 | 0
c1cncc(C(c2nnnn2C2CCCCC2)N2CCCCC2)c1 (stereo not given) | 15 | -17 | 9 | 0 | -20* | 18
COc1cccc(C(=O)NNC(=O)Cc2ccc(Cl)cc2)c1 | 4 | . | 9 | 0 | -21* | 4
Cc1noc(C)c1NC(=O)Nc1ccc2c(c1)C(=O)N([C@H](C)CO)C[C@H](C)[C@@H](CN(C)Cc1ccc(Cl)c(Cl)c1)OCCCC[C@@H](C)O2 | 6[16.7 µM] | -2 | 2 | . | 3 | -17
CCOc1ccccc1NC(=O)c1ccc2[nH]c(C)c(C)c2c1 | 0 | 7 | -1 | -5 | 4 | -7
COc1ccccc1CNC(=O)CCCc1cn(C)c2ccccc12 | -9 | -3 | 7 | 3 | -25 | -6
C[C@@H]1CCCCO[C@@H](CN(C)C(=O)Nc2ccc(C(F)(F)F)cc2)[C@@H](C)CN([C@H](C)CO)C(=O)c2cc(NS(=O)(=O)c3ccccc3)ccc2O1 | -22[16.7 µM] | -7 | -1 | 1 | 5 | 21*
Cc1ccccc1S(=O)(=O)N[C@@H]1CC[C@H](CCn2cc(Cc3ccccc3)nn2)O[C@H]1CO | 13[16.7 µM] | -11 | 3 | -4 | -3 | 3
CCC(=O)N(C)C[C@H]1Oc2cc(C#CCC3CCCC3)ccc2S(=O)(=O)N([C@@H](C)CO)C[C@H]1C | -6[16.7 µM] | 10 | 0 | . | -12 | 3
Cc1cccc(C(=O)OCC(=O)NCc2ccc(Cl)cc2)c1 | 1 | 7 | -3 | -2 | 2 | 29*
COc1ccc2c(CC(=O)Nc3ccccc3N3CCOCC3)coc2c1 | 13 | -12 | -2 | -10 | -27* | -4
Nc1[nH]c(C(=O)c2ccc(Br)cc2)c(-c2ccncc2)c1C(=O)NCCc1c[nH]c2ccccc12 | 36 | . | . | -5 | . | 20*
Cc1ccccc1-c1ccc2c(c1)O[C@H](CN(C)C(=O)Nc1ccc(C(F)(F)F)cc1)[C@H](C)CN([C@@H](C)CO)S2(=O)=O | 56*[16.7 µM] | 0 | 1 | -1 | 5 | ?
Cc1ccc(S(=O)(=O)N(C)C[C@@H]2OCCCC[C@H](C)Oc3ccc(NS(=O)(=O)c4c(C)noc4C)cc3C(=O)N([C@H](C)CO)C[C@@H]2C)cc1 | -55[16.7 µM] | -17 | -4 | 10 | -1 | 89*
Cc1ccc(OCCOCCn2cnc3ccccc3c2=O)c([N+](=O)[O-])c1 | -24 | . | -8 | 5 | -7 | -8
COc1cc2c(c(OCC(=O)NC(C)C)c1)C(=O)O[C@@H](C)CCCC(=O)CCCCC2 | 88* | 12 | -5 | -2 | -1 | -3
CCCC#Cc1cnc2c(c1)C(=O)N([C@@H](C)CO)C[C@@H](C)[C@@H](CN(C)C(=O)CCN1CCCCC1)O2 | . | 5 | 0 | 10 | 2 | -6
C=CCn1c(SCC(=O)c2cccs2)nc2sc(CC)cc2c1=O | 88* | -23 | -1 | 11 | . | .
CCCCC(=O)NC(=S)Nc1cccc(NC(=O)c2ccccc2)c1 | -15 | 7 | . | . | -19* | -1
COc1ccc(S(=O)(=O)Nc2ccc3c(c2)C(=O)N([C@H](C)CO)C[C@@H](C)[C@H](CN(C)Cc2ccc(C(=O)O)cc2)O3)cc1 | 5[16.7 µM] | -4 | 5 | -6 | 3 | -4
SMILES | HIV Env fusion | PGC1a acetyl inh | PglD DTNB | FN deposit inh | Ecoli rRNA inh | DENV2 CPE rescue
CC1CCC(NC(=O)CCn2ccc3cc(S(=O)(=O)N4CCCC4)ccc32)CC1 (stereo not given) | 73* | -14 | 2 | 4 | -2 | 9
O=C(C[C@H]1C=C[C@@H](NC(=O)Nc2ccccc2F)[C@H](CO)O1)NCc1ccc(Cl)cc1 | 0[16.7 µM] | -5 | -1 | . | 1 | 4
Cc1cc(C(=O)NC2CCCc3c2cnn3-c2ccc(C(C)(C)C)cc2)nn1C (stereo not given) | 82* | 15 | -2 | . | -22 | -9
COc1ccc(NC(=O)Nc2ccc3c(c2)C(=O)N([C@H](C)CO)C[C@@H](C)[C@@H](CN(C)C(=O)Nc2ccc4c(c2)OCO4)OCCCC[C@@H](C)O3)cc1 | 16[16.7 µM] | 2 | 1 | . | 1 | -5
COc1ccc(S(=O)(=O)N(C)C[C@@H]2OCCCC[C@@H](C)Oc3ccc(NC(=O)Nc4c(C)noc4C)cc3C(=O)N([C@@H](C)CO)C[C@@H]2C)cc1 | 5[16.7 µM] | -2 | 0 | 7 | 1 | -9
O=C(O)c1ccc(N/N=C/C=C/c2ccc([N+](=O)[O-])o2)cc1 | -9 | . | -2 | 1 | -32* | 1
CC1(C)C(=Cc2ccccc2)C(=O)c2ccccc21 | -17 | . | 3 | -8 | -51 | 4
C[C@H](CO)N1C[C@H](C)[C@H](CN(C)S(=O)(=O)c2ccc(F)cc2)Oc2ccc(NS(=O)(=O)c3ccc(Cl)cc3)cc2CC1=O | 59*[16.7 µM] | 13 | 3 | . | 3 | -8
C=C1CCN([C@H](C(=O)Nc2ccc(OC)cc2)C(C)C)S(=O)(=O)c2ccccc21 | 7 | 0 | 4 | -1 | -4 | 10
O=C(O)c1ccc(S(=O)(=O)N(Cc2ccc(F)cc2)C2CCCCC2)cc1 | 13 | 2 | -10 | -1 | -22* | -4
CC(C)[C@H](NC(=O)c1cccs1)C(=O)N1CCC[C@H]1C(=O)NCc1ccccc1 | 0 | . | . | -1 | -4 | 26*
CO[C@H]1CN(C)C(=O)c2ccc(NS(C)(=O)=O)cc2OC[C@H](C)N(C(=O)C2CC2)C[C@H]1C | . | -15 | -1 | -2 | 6 | .
O=C(NCC[C@@H]1CC[C@@H](NS(=O)(=O)c2ccccc2)[C@@H](CO)O1)c1cc(Cl)cc(Cl)c1 | -13[16.7 µM] | 2 | 1 | -4 | -16*! | -3
CCC1CN(C(=O)NCc2ccccc2)c2cc(Cl)ccc2O1 (stereo not given) | 13 | 2 | -4 | 4 | -9 | 6
Cc1[nH]c2ccccc2c1C(=O)CSC(=S)N(C)C | . | -1 | -1 | . | . | .
O=C(CCCn1c(=S)[nH]c2cc3c(cc2c1=O)OCO3)N1CCN(c2ccc(Cl)cc2)CC1 | 99* | . | . | -1 | . | .
CCNC(=S)N/N=C/c1cccc(C)c1 | -3 | . | . | -1 | -14* | .
O=C(c1ccccc1F)N1CC(=O)N2[C@H](C1)[C@@H](c1ccc(-c3cccnc3)cc1)[C@@H]2CO | . | -15 | . | . | 0 | -10
O=C(NC(C(=O)N1CCCC1C(=O)NC1CCCC1)c1ccccc1)c1cccs1 (stereo not given) | 27 | . | . | 0 | 6 | 47*
Cc1ccc(-c2csc3nnc(SCC(=O)Nc4cccc(C)n4)n23)cc1 | 107* | -3 | 4 | 2 | . | .
COc1ccccc1-c1ccc([C@H]2[C@@H](CO)N3CCCCN(C(=O)NC4CCCC4)C[C@H]23)cc1 | . | -17 | -1 | . | 4 | 23*
C[C@@H]1CCCCO[C@H](CN(C)C)[C@@H](C)CN([C@H](C)CO)C(=O)c2cc(NC(=O)CCC(F)(F)F)ccc2O1 | -4[16.7 µM] | 0 | -1 | . | 4 | -7
